The source of these data is PubChem BioAssay.

The nature of assay [1]: RPL19A-GFP modulators, yeast TOR pathway, confirmation, cell-based, S. cerevisiae, flow cytometry, cherry picks, mother/daughter gates (AID 2270;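 active means GFP response below 50% of the DMSO control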). The conditions noted are these: S. cerevisiae RPL19A-GFP strain, 3 h, at 10 µM, stronger effect = lower value, 100 = same GFP as DMSO wells. On the technique in general: A flow cytometer gives signals particle by particle.
The nature of assay [2]: LAP4-GFP expression modulators in yeast, confirmation, cell-based, cherry picks, flow cytometry, mother/daughter gates (AID 2271;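 active means GFP response above 150% of the DMSO control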;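 further: ratio of sample to DMSO plate mean so 100% equals DMSO level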). The conditions noted are these: S. cerevisiae LAP4-GFP strain, 3 h, at 10 µM, stronger effect = higher value, 100 means same as DMSO control. The essentials:
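Measured by: GFP by flow cytometry. Test system: GFP-fusion yeast strain. Input: yeast cells seeded at OD600 of 0.2. Timing: 30 °C, 3 h compound incubation, rotating. Buffer or medium: synthetic complete medium for yeast. Benchmarks: DMSO-only negative wells, rapamycin 400 ng/mL positive wells. Compound: 10 µM single dose.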

A short description of assay [3]: modulators of MEP2-GFP levels in yeast, confirmation, S. cerevisiae, flow cytometry GFP, cherry picks (AID 2272;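 active means GFP response above 150% of the DMSO control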;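 further: ratio of well signal to plate DMSO mean so 100% equals DMSO level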). The following applies: S. cerevisiae MEP2-GFP strain, 3 h, at 10 µM, stronger effect = higher value.
Assay [4] can be described thus: AGP1-GFP expression modulators, hit retest, confirmation, cell-based, flow cytometry, S. cerevisiae, cherry picks (AID 2273).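 Further: median GFP channel fluorescence over the whole cell population gate.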 The following applies: S. cerevisiae AGP1-GFP strain, 3 h, at 10 µM.
Assay [5] is described as follows: modulators of CIT2-GFP expression in yeast, confirmation, S. cerevisiae, GFP fusion, cherry picks, mother/daughter gates (AID 2274). The conditions noted are these: S. cerevisiae CIT2-GFP strain, flow cytometry, 3 h, at 10 µM, stronger effect = higher value.
The mark [6] stands for this setting: measured here: daughter cell gate.
Where [7] appears, read: measured here: mother cell gate.
Setting [8] is: measured here: daughter cell gate response.
Setting [9] is: measured here: mother cell gate response.

Activity calls are given as the source filed them.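 How the source made its calls, unless noted: active means GFP response above 150% of the DMSO level; inconclusive means fewer than 70 events counted for a yeast strain; inactive means the rest.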

For `COc1ccc(C(=O)/C=C/c2ccccc2C(F)(F)F)cc1`, the GFP response vs DMSO in assay [1] is 100% (inactive); in assay [1] (setting [6]) it was 99.1%; in assay [1] (setting [7]), 99.5%; in assay [3] it was 100% (inactive). Further, the GFP response relative to DMSO in assay [2] was 99.2% (inactive); in assay [2] (setting [8]), 99.2%; in assay [2] (setting [9]), 98.3%. The GFP response, % of DMSO was 99.7% (inactive) in assay [4], 107% (inactive) in assay [5], 106% in assay [5] (setting [6]) and 107% in assay [5] (setting [7]).

In the case of `CCOC(=O)CCS(=O)(=O)c1nc(-c2ccccc2)cc(C(F)(F)F)n1`, the GFP response vs DMSO in assay [1] was 98.8% (inactive); in assay [1] (setting [6]), 102%; in assay [1] (setting [7]), 93.5%; in assay [3], 146% (inactive). Also, the GFP response relative to DMSO was 164% (active) in assay [2], 153% in assay [2] (setting [8]) and 170% in assay [2] (setting [9]). Further, the GFP response, % of DMSO in assay [4] is 127% (inactive); in assay [5] it was 100% (inactive); in assay [5] (setting [6]), 106%; in assay [5] (setting [7]), 92.3%.

Turning to `Cc1cc(O)c(C(=O)/C=C/c2ccc(Cl)cc2)c(=O)o1`, the GFP response vs DMSO in assay [1] is 97.2% (inactive); in assay [1] (setting [6]), 101%; in assay [1] (setting [7]) it was 95.5%; in assay [3] it was 110% (inactive). Moreover, the GFP response relative to DMSO in assay [2] was 180% (active); in assay [2] (setting [8]), 156%; in assay [2] (setting [9]), 180%. For the same molecule, the GFP response, % of DMSO was 99.7% (inactive) in assay [4], 95% (inactive) in assay [5], 104% in assay [5] (setting [6]) and 86.3% in assay [5] (setting [7]).

`COc1ccc(/C=C2/C(=O)ON=C2c2ccccc2)cc1OC`: the GFP response vs DMSO in assay [1] was 102% (inactive); in assay [1] (setting [6]), 107%; in assay [1] (setting [7]) it was 99.2%; in assay [3], 102% (inactive). The results for the GFP response relative to DMSO in assay [2], in assay [2] (setting [8]) and in assay [2] (setting [9]) were 101% (inactive), 102% and 99.5%, respectively. Further, the GFP response, % of DMSO in assay [4] was 101% (inactive); in assay [5], 102% (inactive); in assay [5] (setting [6]) it was 106%; in assay [5] (setting [7]) it was 95.6%.

For `O=C(O)c1ccc(SCc2cnc(Cl)s2)cc1`, the GFP response vs DMSO was 104% (inactive) in assay [1], 96.7% in assay [1] (setting [6]), 103% in assay [1] (setting [7]) and 110% (inactive) in assay [3]. Moreover, the GFP response relative to DMSO in assay [2] was 116% (inactive); in assay [2] (setting [8]) it was 99%; in assay [2] (setting [9]), 112%. The GFP response, % of DMSO in assay [4] was 114% (inactive); in assay [5], 108% (inactive); in assay [5] (setting [6]), 101%; in assay [5] (setting [7]), 104%.

In the case of `COC(=O)c1cc(S(=O)(=O)Nc2nn(C)c3ccccc23)oc1C`, the GFP response vs DMSO is 97.2% (inactive) in assay [1], 98.1% in assay [1] (setting [6]), 97.1% in assay [1] (setting [7]) and 100% (inactive) in assay [3]. The GFP response relative to DMSO is 96.7% (inactive) in assay [2], 97.6% in assay [2] (setting [8]) and 94% in assay [2] (setting [9]). For the same molecule, the GFP response, % of DMSO in assay [4] was 95% (inactive); in assay [5] it was 99.7% (inactive); in assay [5] (setting [6]) it was 101%; in assay [5] (setting [7]) it was 99.7%.

Turning to `O=C(Nc1nc(-c2ccc(F)cc2)cs1)c1cnccn1`, the GFP response vs DMSO in assay [1] is 97.8% (inactive); in assay [1] (setting [6]), 98.3%; in assay [1] (setting [7]), 98.1%; in assay [3] it was 110% (inactive). Further, the values for the GFP response relative to DMSO in assay [2], in assay [2] (setting [8]) and in assay [2] (setting [9]) were 101% (inactive), 97.9% and 101%, respectively. Besides, the GFP response, % of DMSO in assay [4] is 96.2% (inactive); in assay [5] it was 105% (inactive); in assay [5] (setting [6]), 98.3%; in assay [5] (setting [7]), 104%.

With `O=C(COc1ccccc1)NNC(=S)NC(=O)c1ccccc1`, the GFP response vs DMSO in assay [1] is 114% (inactive); in assay [1] (setting [6]), 118%; in assay [1] (setting [7]) it was 110%; in assay [3], 127% (inactive). For the same molecule, the results for the GFP response relative to DMSO in assay [2], in assay [2] (setting [8]) and in assay [2] (setting [9]) were 171% (active), 165% and 166%, respectively. For the same molecule, the GFP response, % of DMSO in assay [4] was 116% (inactive); in assay [5], 108% (inactive); in assay [5] (setting [6]) it was 121%; in assay [5] (setting [7]) it was 98.7%.

Take `O=C(COc1ccc(OCc2ccccc2)cc1)NN=C1CCCC1`: the GFP response vs DMSO in assay [1] was 98% (inactive); in assay [1] (setting [6]), 98.4%; in assay [1] (setting [7]), 97.1%; in assay [3], 103% (inactive). Also, the GFP response relative to DMSO in assay [2] is 107% (inactive); in assay [2] (setting [8]), 104%; in assay [2] (setting [9]), 109%. For the same molecule, the GFP response, % of DMSO in assay [4] was 99.5% (inactive); in assay [5], 100% (inactive); in assay [5] (setting [6]), 101%; in assay [5] (setting [7]), 99.3%.

With `Cc1[nH][nH]c(=O)c1C(c1ccc(-c2ccc(Cl)c(Cl)c2)o1)c1c(C)[nH][nH]c1=O`, the GFP response vs DMSO is 104% (inactive) in assay [1], 104% in assay [1] (setting [6]), 101% in assay [1] (setting [7]) and 130% (inactive) in assay [3]. For the same molecule, the GFP response relative to DMSO is 173% (active) in assay [2], 142% in assay [2] (setting [8]) and 169% in assay [2] (setting [9]). Besides, the GFP response, % of DMSO in assay [4] was 115% (inactive); in assay [5] it was 103% (inactive); in assay [5] (setting [6]), 105%; in assay [5] (setting [7]), 102%.

With `O=[N+]([O-])c1ccc(Sc2ccccc2Cl)nc1`, the GFP response vs DMSO in assay [1] was 103% (inactive); in assay [1] (setting [6]) it was 104%; in assay [1] (setting [7]), 103%; in assay [3] it was 112% (inactive). Also, the GFP response relative to DMSO in assay [2] was 91.9% (inactive); in assay [2] (setting [8]) it was 93.6%; in assay [2] (setting [9]), 89.7%. Moreover, the GFP response, % of DMSO in assay [4] is 106% (inactive); in assay [5] it was 105% (inactive); in assay [5] (setting [6]) it was 106%; in assay [5] (setting [7]), 103%.

Turning to `CCOc1ccc(N2C(=O)C(Cl)=C(Nc3ccccc3O)C2=O)cc1`, the GFP response vs DMSO in assay [1] was 97.4% (inactive); in assay [1] (setting [6]), 98%; in assay [1] (setting [7]), 98.1%; in assay [3] it was 104% (inactive). Moreover, the GFP response relative to DMSO is 103% (inactive) in assay [2], 99.3% in assay [2] (setting [8]) and 105% in assay [2] (setting [9]). Besides, the GFP response, % of DMSO was 96.7% (inactive) in assay [4], 97.8% (inactive) in assay [5], 100% in assay [5] (setting [6]) and 95.6% in assay [5] (setting [7]).

On to `Cc1c(C(=O)NCCSCc2cccc(C(F)(F)F)c2)cnn1-c1ccc(F)cc1`, for which the GFP response vs DMSO is 102% (inactive) in assay [1], 103% in assay [1] (setting [6]), 103% in assay [1] (setting [7]) and 104% (inactive) in assay [3]. In addition, the results for the GFP response relative to DMSO in assay [2], in assay [2] (setting [8]) and in assay [2] (setting [9]) were 98.8% (inactive), 96.5% and 98.5%, respectively. The GFP response, % of DMSO in assay [4] was 99.1% (inactive); in assay [5] it was 108% (inactive); in assay [5] (setting [6]), 102%; in assay [5] (setting [7]), 108%.

Turning to `CCC(=O)Nc1ccc(NC(=O)c2cc3ccccc3o2)cc1`, the GFP response vs DMSO was 103% (inactive) in assay [1], 99.3% in assay [1] (setting [6]), 104% in assay [1] (setting [7]) and 101% (inactive) in assay [3]. The values for the GFP response relative to DMSO in assay [2], in assay [2] (setting [8]) and in assay [2] (setting [9]) were 99.5% (inactive), 99.1% and 98.4%, respectively. The GFP response, % of DMSO in assay [4] is 101% (inactive); in assay [5], 97.3% (inactive); in assay [5] (setting [6]) it was 95.6%; in assay [5] (setting [7]), 96.8%.

With `Cc1ccccc1N1C(=O)c2sc3nc4c(c(=O)n3c2C1=O)CCC4`, the GFP response vs DMSO in assay [1] was 96.2% (inactive); in assay [1] (setting [6]) it was 94.9%; in assay [1] (setting [7]) it was 96.3%; in assay [3], 99% (inactive). Besides, the figures for the GFP response relative to DMSO in assay [2], in assay [2] (setting [8]) and in assay [2] (setting [9]) were 107% (inactive), 107% and 110%, respectively. The GFP response, % of DMSO in assay [4] was 102% (inactive); in assay [5], 90.1% (inactive); in assay [5] (setting [6]), 90.2%; in assay [5] (setting [7]), 88.2%.

For `Cc1cc(O)c(C(=O)/C=C/c2ccc(C(C)C)cc2)c(=O)o1`, the GFP response vs DMSO in assay [1] was 95.4% (inactive); in assay [1] (setting [6]), 93.9%; in assay [1] (setting [7]), 96.6%; in assay [3] it was 96.2% (inactive). Further, the GFP response relative to DMSO in assay [2] is 104% (inactive); in assay [2] (setting [8]) it was 104%; in assay [2] (setting [9]) it was 106%. The GFP response, % of DMSO in assay [4] was 100% (inactive); in assay [5], 98.3% (inactive); in assay [5] (setting [6]), 99.1%; in assay [5] (setting [7]), 97.3%.

For the molecule `COc1cc(NC(=O)c2cccc(F)c2)ccc1NC(=O)c1cc2ccccc2o1`, the GFP response vs DMSO in assay [1] was 97.8% (inactive); in assay [1] (setting [6]), 98.3%; in assay [1] (setting [7]) it was 97.6%; in assay [3] it was 102% (inactive). For the same molecule, the GFP response relative to DMSO is 98.8% (inactive) in assay [2], 99.3% in assay [2] (setting [8]) and 97.5% in assay [2] (setting [9]). The GFP response, % of DMSO was 101% (inactive) in assay [4], 97.8% (inactive) in assay [5], 98.3% in assay [5] (setting [6]) and 95.6% in assay [5] (setting [7]).
